Usually IC50 stands for the point on the concentration scale where inhibition reaches its midpoint. Usually Ki stands for a dissociation constant, usually derived from enzyme kinetics or from competition with a known ligand. Read a low Ki as tighter binding.

The values below come from ChEMBL document CHEMBL1126834, “Chemistry, binding affinities, and behavioral properties of a new class of "antineophobic" mitochondrial DBI receptor complex (mDRC) ligands” (J Med Chem, 1993).

The structures appear in SMILES notation. Bounds are passed on as bounds.

The target in test [1] is T1, Gastrin/cholecystokinin type B receptor (Rattus norvegicus, UniProt P30553).
T1 sequence (P30553 whole entry): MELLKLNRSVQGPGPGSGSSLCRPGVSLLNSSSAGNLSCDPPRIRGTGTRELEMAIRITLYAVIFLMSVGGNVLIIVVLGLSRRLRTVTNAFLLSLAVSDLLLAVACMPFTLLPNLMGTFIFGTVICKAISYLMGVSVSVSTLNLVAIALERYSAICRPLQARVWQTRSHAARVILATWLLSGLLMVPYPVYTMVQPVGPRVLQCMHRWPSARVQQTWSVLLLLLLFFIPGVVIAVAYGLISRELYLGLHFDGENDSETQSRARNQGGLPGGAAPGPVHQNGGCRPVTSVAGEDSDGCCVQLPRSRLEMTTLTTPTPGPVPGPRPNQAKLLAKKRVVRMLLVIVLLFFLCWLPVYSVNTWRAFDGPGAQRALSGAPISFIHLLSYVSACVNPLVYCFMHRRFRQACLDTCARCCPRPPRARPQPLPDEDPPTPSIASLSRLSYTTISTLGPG
In words: Inhibitory activity by measuring its ability to displace [3H]L-365260 from cholecystokinin receptor in rat brain. The class given is tissue-based.

Test [2] in a line: Inhibitory activity by measuring its ability to displace [3H]glycine from glycine receptor in rat brain. The class given is tissue-based.
Test [3] is described as follows: Inhibitory activity by measuring its ability to displace [3H]spiperone from dopamine or serotonin 5-HT-1 receptors in rat brain. The test is classed as tissue-based.
For another test, the target named is Translocator protein (Rattus norvegicus, UniProt P16257). In words: Binding affinity against mitochondrial DBI complex (peripheral benzodiazepine receptor) using primary cultures of glial cells. A digest of the protocol:
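Glia from cerebella of 8-day-old Sprague–Dawley rat pups, trypsin-dissociated and grown 14 days (~95% astroglia). Cells lysed in 50 mM Hepes pH 7.4, 4 μg protein per tube. Incubated with [3H]4'-chlorodiazepam and competitor for 90 min at 4 °C, then filtered. Nonspecific binding defined with 10 μM 4'-chlorodiazepam. Triplicate competition curves; IC50 by nonlinear regression, converted to Ki (Bylund–Yamamura).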

The target of test [4] is Serotonin 2 (5-HT2) receptor (Rattus norvegicus). Description: Inhibitory activity by measuring its ability to displace [3H]ketanserin from serotonin receptor in rat brain.
In another test the target is Glutamate NMDA receptor. Description: Inhibitory activity by measuring its ability to displace [3H]-MK-801 from glutamate(NMDA) receptor in rat brain. The class given is tissue-based.
The target of another test is Adrenergic receptor beta (Rattus norvegicus, UniProt P18090+P10608+P26255). Description: Inhibitory activity by measuring its ability to displace [125I]pindolol from beta-adrenergic receptor in rat brain. The class given is tissue-based.
Test [5] can be described thus: Tested for inhibitory activity by measuring its ability to displace [3H]AMPA from glutamate (non-NMDA) receptor in rat brain. The class given is tissue-based.
Test [6] has as its target GABA-A receptor; anion channel. In words: Inhibitory activity at GABA A receptor, measured by the ability to displace [3H]flumazenil from GABA A receptor in rat brain. The test is classed as tissue-based.
For test [7], the target named is Sigma receptor (Rattus norvegicus). Description: Tested for inhibitory activity by measuring its ability to displace [3H]3-PPP from sigma receptor in rat brain.
The next test deals with Opioid receptor (Rattus norvegicus, UniProt P33533+P34975+P33535). Description: Inhibition of [3H]naxolone binding to opiate receptors in rat brain. The test is classed as tissue-based.
The target of test [8] is GABA-A receptor; anion channel. In words: Inhibitory activity at GABA A receptor, measured by the ability to displace [3H]GABA from GABA A receptor in rat brain. The test is classed as tissue-based.
Test [9] can be described thus: Inhibitory activity at GABA B receptor, measured by the ability to displace [3H]baclofen from GABA B receptor in rat brain. The test is classed as tissue-based.
Another test concerns the target Cannabinoid receptor 1 (Rattus norvegicus, UniProt P20272). Description: Inhibitory activity, measured by displacement [3H]CP-55940 from cannabinoid receptor (CB1) in rat brain. The test is classed as tissue-based.
For test [10], the target named is GABA-A receptor; anion channel. Description: Inhibitory activity at GABA A receptor, measured by the ability to displace [35S]TBPS from GABA A receptor in rat brain. The class given is tissue-based.
Test [11] deals with GABA-A receptor; anion channel. In words: Inhibitory activity at GABA A receptor, measured by the ability to displace [3H]zolpidem from GABA A receptor in rat brain. The class given is tissue-based.
The target of test [12] is Adrenergic receptor alpha. In words: Inhibitory activity by measuring its ability to displace [3H]WB-4101 from alpha-adrenergic receptor in rat brain. The class given is tissue-based.
Test [13] concerns the target Adrenergic receptor alpha. In words: Inhibitory activity by measuring its ability to displace [3H]clonidine from alpha-adrenergic receptor in rat brain. The class given is tissue-based.
The target in test [14] is Adrenergic receptor alpha. Description: Displacement of [3H]clonidine from alpha-adrenergic receptor in rat brain. The class given is tissue-based. For orientation: In a radioligand displacement assay an active substance lowers the binding of a labelled ligand.

Cannabinoid receptor 1, sequence (P20272 whole entry): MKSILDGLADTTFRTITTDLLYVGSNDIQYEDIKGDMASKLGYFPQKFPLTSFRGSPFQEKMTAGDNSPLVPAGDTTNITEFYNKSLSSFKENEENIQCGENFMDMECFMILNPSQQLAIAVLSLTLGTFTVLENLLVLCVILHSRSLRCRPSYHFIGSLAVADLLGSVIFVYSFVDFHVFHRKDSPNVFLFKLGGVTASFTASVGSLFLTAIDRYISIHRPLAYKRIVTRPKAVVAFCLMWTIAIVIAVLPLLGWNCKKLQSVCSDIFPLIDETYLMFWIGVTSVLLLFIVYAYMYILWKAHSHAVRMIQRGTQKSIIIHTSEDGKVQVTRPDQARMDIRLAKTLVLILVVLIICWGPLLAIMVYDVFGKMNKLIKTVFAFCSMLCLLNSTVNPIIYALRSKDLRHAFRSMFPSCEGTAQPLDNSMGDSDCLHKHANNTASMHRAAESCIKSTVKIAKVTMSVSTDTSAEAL
Translocator protein, sequence (P16257 whole entry, looked up): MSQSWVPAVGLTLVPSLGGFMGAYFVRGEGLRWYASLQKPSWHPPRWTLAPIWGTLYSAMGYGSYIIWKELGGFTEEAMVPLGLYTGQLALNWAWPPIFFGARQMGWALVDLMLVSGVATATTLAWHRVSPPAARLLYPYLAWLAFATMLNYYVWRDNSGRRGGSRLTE

With `CCCN(CCC)C(=O)/C=C/c1c(-c2ccc(Cl)cc2)[nH]c2ccccc12`, the IC50 (in test [1]; in test [2]; in test [3]; in test [4]; at Glutamate NMDA receptor; at Adrenergic receptor beta) was above 1 µM each time. Besides, the IC50 (in test [5]; in test [6]; in test [7]; on Opioid receptor; in test [8]; in test [9]) was above 1 µM each time. Besides, the half-maximal inhibitory concentration (IC50) (at Cannabinoid receptor 1; in [10]; in [11]; in test [12]; in test [13]) was above 1 µM each time. Also, on Translocator protein, the affinity corresponds to a Ki of 0.4 µM.
Regarding `CCCN(CCC)C(=O)Cc1c(-c2ccccc2)[nH]c2cc(F)ccc12`, the IC50 (in [1]; in test [2]; in test [3]; in test [4]; on Glutamate NMDA receptor; at Adrenergic receptor beta) was above 1 µM in each case. Besides, the IC50 (in test [5]; in test [6]; in test [7]; on Opioid receptor; in test [8]; in test [9]) was above 1 µM throughout. Further, the IC50 (at Cannabinoid receptor 1; in test [10]; in [11]; in [12]; in test [13]) was above 1 µM in each case. Moreover, at Translocator protein, the inhibition constant Ki came to 0.202 µM.
Turning to `CCCCCCCCCCNC(=O)Cc1c(-c2ccccc2)[nH]c2ccccc12`, the IC50 (in [1]; in test [2]; in test [3]; in [4]; on Glutamate NMDA receptor; at Adrenergic receptor beta) was above 1 µM throughout. Besides, the 50% inhibitory concentration (IC50) (in test [5]; in [6]; in [7]; at Opioid receptor; in test [8]; in [9]) was above 1 µM each time. In addition, the IC50 (on Cannabinoid receptor 1; in [10]; in [11]; in test [12]; in [13]) was above 1 µM throughout. Further, the Ki at Translocator protein is above 1 µM.
With `CCCN(CCC)C(=O)CCc1c(-c2ccc(Cl)cc2)[nH]c2ccc(Cl)cc12`, the IC50 (in test [1]; in test [2]; in [3]; in test [4]; at Glutamate NMDA receptor; on Adrenergic receptor beta) was above 1 µM each time. Also, the IC50 (in test [5]; in test [6]; in test [7]; at Opioid receptor; in test [8]; in test [9]) was above 1 µM in each case. In addition, the IC50 (on Cannabinoid receptor 1; in test [10]; in test [11]; in test [12]; in [13]) was above 1 µM each time. The molecule also gave an inhibition constant Ki on Translocator protein of 0.071 µM.
Consider `CCCN(CCC)C(=O)Cc1c(-c2ccc(Cl)cc2)[nH]c2ccc(Cl)cc12`, for which the IC50 (in [1]; in test [2]; in [3]; in [4]; on Glutamate NMDA receptor; on Adrenergic receptor beta) was above 1 µM throughout. Moreover, the concentration for half-maximal inhibition (IC50) (in test [5]; in test [6]; in test [7]; on Opioid receptor; in test [8]; in [9]) was above 1 µM in each case. Moreover, the IC50 (at Cannabinoid receptor 1; in [10]; in [11]; in test [12]; in test [13]) was above 1 µM in each case. The molecule also came in with an inhibition constant Ki on Translocator protein of 0.0039 µM.
With `CCCCCCCCN(CCCCCCCC)C(=O)Cc1c(-c2ccccc2)[nH]c2ccccc12`, the IC50 (in [1]; in test [2]; in [3]; at Glutamate NMDA receptor; in test [14]; on Adrenergic receptor beta) was above 1 µM in each case. Besides, the IC50 (in [5]; in test [6]; in [8]; in test [9]; at Cannabinoid receptor 1; in test [10]) was above 1 µM each time. In addition, the IC50 in test [11] and in [12] was above 1 µM each time. The molecule further had a Ki on Translocator protein above 1 µM.
Consider `CCCCCN(CCCCC)C(=O)Cc1c(-c2ccc(F)cc2)[nH]c2ccccc12`, for which the IC50 (in [1]; in [2]; in test [3]; in [4]; at Glutamate NMDA receptor; at Adrenergic receptor beta) was above 1 µM each time. Also, the IC50 (in test [5]; in test [6]; in [7]; at Opioid receptor; in test [8]; in test [9]) was above 1 µM each time. Also, the IC50 (on Cannabinoid receptor 1; in [10]; in [11]; in [12]; in test [13]) was above 1 µM in each case. Also, on Translocator protein, the Ki is 0.015 µM.
As to `CCCN(CCC)C(=O)Cc1c(-c2ccc(Cl)cc2)n(C)c2ccccc12`, the IC50 (in test [1]; in test [2]; in test [3]; in [4]; at Glutamate NMDA receptor; on Adrenergic receptor beta) was above 1 µM each time. In addition, the IC50 (in test [5]; in [6]; in [7]; at Opioid receptor; in test [8]; in test [9]) was above 1 µM each time. Also, the IC50 (at Cannabinoid receptor 1; in [10]; in [11]; in test [12]; in test [13]) was above 1 µM throughout. For the same molecule, the Ki on Translocator protein was 0.34 µM.
Take `CCCN(CCC)C(=O)Cc1c(-c2ccc(Br)cc2)[nH]c2ccccc12`: the concentration for half-maximal inhibition (IC50) (in [1]; in [2]; in test [3]; in [4]; at Glutamate NMDA receptor; at Adrenergic receptor beta) was above 1 µM throughout. In addition, the IC50 (in test [5]; in test [6]; in test [7]; at Opioid receptor; in test [8]; in [9]) was above 1 µM throughout. The IC50 (at Cannabinoid receptor 1; in test [10]; in test [11]; in test [12]; in test [13]) was above 1 µM each time. The molecule further yielded a Ki at Translocator protein of 0.216 µM.
